Consider 5 molecules from PMC3646568 (Protein and peptide letters, 2012).

Test [1] addresses VEGFR-3 (Homo sapiens) (UniProt P35916). The note with it: cited from earlier work.
For test [2], the system named is VEGFR-2-Fc. The note with it: cited from earlier work.
Test [3] relates to VEGF or basic fibroblast growth factor (bFGF). The note with it: cited from earlier work.
Test [4] relates to recombinant VEGFR-3-Fc. The class given is binding, mouse. The settings on record: pull-down. The method in brief: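 GST-fused endostatin-containing fragments were incubated with recombinant VEGFR-3-Fc and a range of VEGF-C concentrations. Receptor–ligand complexes were recovered by pull-down and probed by western blot with anti-VEGFR-3 antibody.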
Test [5] concerns Primary human lung lymphatic endothelial cells (h-LECs). Put plainly: Scratch wound cell migration assay, h-LECs. Format: cell-based. The settings on record: 100 ng/mL VEGF-C stimulation, 24 h. Put shortly:
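Confluent h-LECs held serum-free for 24 h, rinsed with DMEM, and scratched with a pipette tip. Washed with PBS, then kept 24 h in experimental medium with 100 ng/mL VEGF-C ± test peptide. Fixed in 4% paraformaldehyde; cells migrating past the scratch counted in ≥3 fields per well, three wells per condition.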

Test [6] concerns the target VEGFR3-AP (a VEGFR-3 fusion protein). The note with it: fully processed VEGF-C binding to VEGFR3-AP; cited from earlier work.
Test [7] deals with T1, recombinant mouse VEGFR-3-Fc (mouse, UniProt P35917 25-775).
T1 sequence (looked up): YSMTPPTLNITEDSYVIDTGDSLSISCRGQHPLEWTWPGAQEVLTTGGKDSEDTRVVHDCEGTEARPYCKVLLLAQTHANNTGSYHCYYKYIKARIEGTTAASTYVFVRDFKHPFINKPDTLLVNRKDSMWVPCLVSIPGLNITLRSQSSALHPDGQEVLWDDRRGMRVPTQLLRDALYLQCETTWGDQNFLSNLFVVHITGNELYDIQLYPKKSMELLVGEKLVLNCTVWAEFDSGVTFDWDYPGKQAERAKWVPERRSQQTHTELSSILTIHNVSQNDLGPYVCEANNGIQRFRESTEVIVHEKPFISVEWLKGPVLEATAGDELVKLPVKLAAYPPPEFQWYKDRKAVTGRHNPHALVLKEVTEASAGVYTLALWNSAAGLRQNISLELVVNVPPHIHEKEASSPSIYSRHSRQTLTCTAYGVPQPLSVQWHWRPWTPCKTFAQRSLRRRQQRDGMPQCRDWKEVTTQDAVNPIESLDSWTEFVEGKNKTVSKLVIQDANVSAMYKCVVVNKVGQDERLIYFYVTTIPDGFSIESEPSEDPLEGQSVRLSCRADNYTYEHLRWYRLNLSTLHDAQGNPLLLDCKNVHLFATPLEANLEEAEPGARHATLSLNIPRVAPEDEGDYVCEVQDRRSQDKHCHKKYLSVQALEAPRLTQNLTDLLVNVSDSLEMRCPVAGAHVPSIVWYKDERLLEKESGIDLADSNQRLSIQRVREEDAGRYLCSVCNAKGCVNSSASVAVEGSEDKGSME
As to the kind of experiment: SPR. On the technique in general: Surface plasmon resonance follows binding to a sensor surface in real time, without labels.

Read-outs that look alike come from different tables or passages of the source.

Broadly, the Kd is the concentration at which binding is half-saturated. VEGF-C (from UniProt P49767): the Kd in test [1] is 1 nM.

Regarding endostatin, in test [2] (10-min preincubation of endostatin with VEGFR-2-Fc), the “Block of interaction of VEGF-A and VEGFR-2-Fc” value was “blocks the interaction of VEGF-A and VEGFR-2-Fc in a dose-dependent manner”. For the same molecule, the “Dissociation rate of VEGFR-2-Fc from VEGF and its receptor complex” value in test [2] (endostatin 10 μg/mL) is recorded as “does not affect the dissociation rate”. Also, the “Binding to VEGF or bFGF” value in test [3] is recorded as “does not bind to VEGF or basic fibroblast growth factor (bFGF)”.

B1: GST-endostatin-containing fragments: GST-endostatin-containing fragments (protein)
chain: HTHQDFQPVLHLVALNTPLSGGMRGIRGADFQCFQQARAVGLSGTFRAFLSSRLQDLYSIVRRADRGSVPIVNLKDEVLSPSWDSLFSGSQGQLQPGARIFSFDGRDVLRHPAWPQKSVWHGSDPSGRRLMESYCETWRTETTGATGQASSLLSGRLLEQKAASCHNSYIVLCIENSFMTSFSK
modifications: left off: GST, end not stated, kept
Take B1: the “Binding of GST-endostatin-containing fragment to VEGFR-3-Fc” value is reported as “able to bind VEGFR-3-Fc” in test [4] (western blot with anti-VEGFR-3 antibody, absence of VEGF-C and low concentration of VEGF-C (lanes 1 and 2)); “diminished” in test [4] (western blot, VEGF-C at a higher concentration (lane 3)).

B2: VEGF-C: vascular endothelial growth factor C, recombinant; literature KD for fully processed VEGF-C (protein)
chain: FESGLDLSDAEPDAGEATAYASKDLEEQLRSVSSVDELMTVLYPEYWKMYKCQLRKGGWQHNREQANLNSRTEETIKFAAAHYNTEILKSIDNEWRKTQCMPREVCIDVGKEFGVATNTFFKPPCVSVYRCGGCCNSEGLQCMNTSTSYLSKTLFEITVPLSQGPKPVTISFANHTSCRCMSKLDVYRQVHSIIRR
As to B2, the “Repopulation of the scratch surface” value in test [5] is on record as “approximately 50%”. In addition, the Kd in test [6] was 1 nM.

One may read the koff as a measure of how fast the partners let go of each other. By kon is commonly meant the second-order rate constant of association. Consider LEQKAASCHNSYIVLCIENSFMTSFSK [murine endostatin peptide (mEP)], for which, in test [7], the koff worked out at 0.672 s⁻¹ and the kon worked out at 1.41e+07 M⁻¹ s⁻¹.
